Source: ChEMBL document CHEMBL3616437, “Thiazole compounds with activity against Cryptococcus gattii and Cryptococcus neoformans in vitro” (Eur J Med Chem, 2015)
Converted amounts (≈) assume the structure as drawn.

Key:
[1] = test system: Cryptococcus gattii species complex; assay: Antifungal activity against Cryptococcus gattii LMM818 after 48 to 72 hrs by broth microdilution method; assay type: functional, Cryptococcus bacillisporus
Method in brief: (§1)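 CLSI M27-A3 broth microdilution in RPMI with L-glutamine, buffered to pH 7.0 with 0.165 M MOPS. Colonies grown twice on SDA, 48 h at 35°C. Inoculum set to 70% transmittance at 530 nm, then diluted to 1-5 x10^3 cells/mL. Test agents dissolved in DMSO, serially diluted, tested at 0.1 to 62.5 µM. Plates held at 35°C for 48-72 h. MIC is the lowest concentration giving an optically clear well, read visually against drug-free growth controls.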

[2] = test system: Cryptococcus gattii species complex; assay: Antifungal activity against Cryptococcus gattii L27/01 after 48 to 72 hrs by broth microdilution method; assay type: functional, Cryptococcus bacillisporus; method in brief: as §1
[3] = test system: Cryptococcus gattii species complex; assay: Antifungal activity against Cryptococcus gattii 1913ER after 48 to 72 hrs by broth microdilution method; assay type: functional, Cryptococcus bacillisporus; method in brief: as §1
Cryptococcus neoformans [4] = assay: Antifungal activity against Cryptococcus neoformans 28JF after 48 to 72 hrs by broth microdilution method; assay type: functional
Method in brief: (§2)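 CLSI M27-A3 broth microdilution. Isolates subcultured twice on SDA, 48 h at 35°C. Saline suspension adjusted to 70% transmittance at 530 nm, then diluted to 1-5 x10^3 cells/mL in RPMI with L-glutamine, 0.165 M MOPS, pH 7.0. Compounds in DMSO, tested at […]. 35°C for 48-72 h. MIC read visually as the lowest concentration giving an optically clear well.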

[5] = test system: Cryptococcus gattii species complex; assay: Antifungal activity against Cryptococcus gattii 135L/03 after 48 to 72 hrs by broth microdilution method; assay type: functional, Cryptococcus bacillisporus; method in brief: as §1
Cryptococcus neoformans [6] = assay: Antifungal activity against Cryptococcus neoformans ATCC 62066 after 48 to 72 hrs by broth microdilution method; assay type: functional
[7] = test system: Cryptococcus gattii species complex; assay: Antifungal activity against Cryptococcus gattii L28/02 after 48 to 72 hrs by broth microdilution method; assay type: functional, Cryptococcus bacillisporus; method in brief: as §1
Cryptococcus neoformans [8] = assay: Antifungal activity against Cryptococcus neoformans ATCC 24067 after 48 to 72 hrs by broth microdilution method; assay type: functional; method in brief: as §2
[9] = test system: Cryptococcus gattii species complex; assay: Antifungal activity against Cryptococcus gattii 196L/03 after 48 to 72 hrs by broth microdilution method; assay type: functional, Cryptococcus bacillisporus; method in brief: as §1
Cryptococcus neoformans [10] = assay: Antifungal activity against Cryptococcus neoformans WP after 48 to 72 hrs by broth microdilution method; assay type: functional; method in brief: as §2
Vero = assay: Cytotoxicity against African green monkey Vero cells assessed as cell viability measured after 48 hrs by MTT assay; assay type: cell-based; conditions: Chlorocebus sabaeus
Method in brief: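 VERO cells in D-MEM with 5% FBS, used up to 20 passages. Seeded 1 x 10^4 cells/well, pre-incubated 24 h at 37°C. Exposed 48 h at 37°C, 5% CO2, to eight nonserial dilutions from 100 to 0.0128 µM, with 0.5% DMSO control. MTT reduction read-out, corrected for background and blank. IC50 reported as median with 95% CI. Triplicate, two independent experiments.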

[11] = test system: Cryptococcus gattii species complex; assay: Antifungal activity against Cryptococcus gattii 23/10993 after 48 to 72 hrs by broth microdilution method; assay type: functional, Cryptococcus bacillisporus; method in brief: as §1
[12] = test system: Cryptococcus gattii species complex; assay: Ratio of compound MIC for Cryptococcus gattii LMM818 in presence of fluconazole to compound MIC for Cryptococcus gattii LMM818 in absence of fluconazole by checkerboard microtiter test; assay type: functional, Cryptococcus bacillisporus
Method in brief: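 Checkerboard microdilution: eight two-fold dilutions of test compound (0.11 to 15.6 µM) crossed with amphotericin B (0.025 to 3.9 µM, in DMSO) or fluconazole (0.48 to 62.5 µM, in water). Inoculum per CLSI M27-A3 in RPMI-MOPS pH 7.0, 1-5 x10^3 cells/mL. Growth 48 to 72 h. Effective MIC is the combination concentration giving complete inhibition. FICs derived from MICs in combination versus alone.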

[13] = Selectivity index, ratio of IC50 for African green monkey Vero cells to MIC for Cryptococcus neoformans ATCC 24067; assay type: toxicity, cell-based
[14] = Cytotoxicity against C57BL/6 mouse peritoneal macrophages assessed as cell viability measured after 48 hrs by MTT assay; assay type: cell-based; conditions: C57BL/6, Peritoneal macrophage cell
Method in brief: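 Thioglycollate-elicited peritoneal macrophages from male C57BL/6 mice, 6–8 weeks old, in RPMI with 10% FBS. Seeded 1 x 10^5 cells/well, pre-incubated 24 h at 37°C. Exposed 48 h at 37°C, 5% CO2, to eight nonserial dilutions from 100 to 0.0128 µM, with 0.5% DMSO control. MTT read-out, % inhibition versus DMSO control. IC50 reported as median with 95% CI. Triplicate, two independent experiments.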

Cryptococcus neoformans [15] = assay: Antifungal activity against Cryptococcus neoformans CN31 after 48 to 72 hrs by broth microdilution method; assay type: functional; method in brief: as §2
[16] = test system: Cryptococcus bacillisporus; assay: Antifungal activity against Cryptococcus gattii ATCC 32608 after 48 to 72 hrs by broth microdilution method; assay type: functional; method in brief: as §1
[17] = test system: Cryptococcus gattii species complex; assay: Antifungal activity against Cryptococcus gattii L24/01 after 48 to 72 hrs by broth microdilution method; assay type: functional, Cryptococcus bacillisporus; method in brief: as §1
Cryptococcus neoformans [18] = assay: Antifungal activity against Cryptococcus neoformans F10 after 48 to 72 hrs by broth microdilution method; assay type: functional; method in brief: as §2
[19] = Selectivity index, ratio of IC50 for C57BL/6 mouse peritoneal macrophages to MIC for Cryptococcus neoformans ATCC 24067
Method in brief: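 SI = IC50/MIC. Thioglycollate-elicited peritoneal macrophages from C57BL/6 mice are seeded at 1 x 10^5/well. They are exposed for 48 h at 37°C to eight concentrations from 100 to 0.0128 µM. Viability read by MTT versus 0.5% DMSO control, triplicate in two experiments.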

Cryptococcus neoformans [20] = assay: Antifungal activity against Cryptococcus neoformans VM-MCMMPI after 48 to 72 hrs by broth microdilution method; assay type: functional; method in brief: as §2
[21] = test system: Cryptococcus gattii species complex; assay: Antifungal activity against Cryptococcus gattii ICB181 after 48 to 72 hrs by broth microdilution method; assay type: functional, Cryptococcus bacillisporus; method in brief: as §1
Cryptococcus neoformans [22] = assay: Antifungal activity against Cryptococcus neoformans LMM820 after 48 to 72 hrs by broth microdilution method; assay type: functional; method in brief: as §2
[23] = test system: Cryptococcus gattii species complex; assay: Antifungal activity against Cryptococcus gattii 547/OTTI-97-PI-10 after 48 to 72 hrs by broth microdilution method; assay type: functional, Cryptococcus bacillisporus; method in brief: as §1
Cryptococcus neoformans [24] = assay: Antifungal activity against Cryptococcus neoformans 5396 after 48 to 72 hrs by broth microdilution method; assay type: functional; method in brief: as §2
Cryptococcus neoformans [25] = assay: Antifungal activity against Cryptococcus neoformans 96806 after 48 to 72 hrs by broth microdilution method; assay type: functional; method in brief: as §2
Cryptococcus neoformans [26] = assay: Antifungal activity against Cryptococcus neoformans ATCC 28957 after 48 to 72 hrs by broth microdilution method; assay type: functional; method in brief: as §2
Cryptococcus neoformans [27] = assay: Antifungal activity against Cryptococcus neoformans 27JF after 48 to 72 hrs by broth microdilution method; assay type: functional; method in brief: as §2

For `C(=N\Nc1nc(-c2ccccc2)cs1)/C1CCCCC1`, which MFC [1] is on record?
Its MFC is 3.9 µM (≈ 1.11 µg/mL).

And the MIC [1]?
Its MIC is 2.2 µM (≈ 0.628 µg/mL).

And the MFC [2]?
The MFC was 1.9 µM (≈ 0.542 µg/mL).

And the MIC [2]?
Its MIC is 1 µM (≈ 0.285 µg/mL).

And the MFC [3]?
The MFC was 7.8 µM (≈ 2.23 µg/mL).

What about the MIC [3] of the same molecule?
The MIC was 1.4 µM (≈ 0.4 µg/mL).

What about the MFC (Cryptococcus neoformans [4]) of the same molecule?
Its MFC is 7.8 µM (≈ 2.23 µg/mL).

What about the MIC (Cryptococcus neoformans [4]) of the same molecule?
The MIC was 2.7 µM (≈ 0.771 µg/mL).

What about the MFC [5] of the same molecule?
The MFC was 3.9 µM (≈ 1.11 µg/mL).

What about the MIC [5] of the same molecule?
Its MIC is 1.9 µM (≈ 0.542 µg/mL).

What about the MFC (Cryptococcus neoformans [6]) of the same molecule?
Its MFC is 7.8 µM (≈ 2.23 µg/mL).

And the MIC (Cryptococcus neoformans [6])?
The MIC was 1.2 µM (≈ 0.342 µg/mL).

And the MFC [7]?
The MFC was 7.8 µM (≈ 2.23 µg/mL).

What about the MIC [7] of the same molecule?
The MIC was 1.9 µM (≈ 0.542 µg/mL).

And the MIC (Cryptococcus neoformans [8])?
The MIC was 0.9 µM (≈ 0.257 µg/mL).

And the MFC [9]?
The MFC was 3.9 µM (≈ 1.11 µg/mL).

And the MIC [9]?
Its MIC is 1.4 µM (≈ 0.4 µg/mL).

And the MFC (Cryptococcus neoformans [10])?
Its MFC is 3.9 µM (≈ 1.11 µg/mL).

What about the MIC (Cryptococcus neoformans [10]) of the same molecule?
Its MIC is 2.2 µM (≈ 0.628 µg/mL).

What about the IC50 (Vero) of the same molecule?
The IC50 was over 100 µM.

And the MFC [11]?
Its MFC is 7.8 µM (≈ 2.23 µg/mL).

What about the MIC [11] of the same molecule?
Its MIC is 1.9 µM (≈ 0.542 µg/mL).

What about the “fractional inhibitory concentration index (FICI)” value [12] of the same molecule?
The value was 2.47.

And the selectivity ratio [13]?
Its selectivity ratio is 111.

What about the IC50 [14] of the same molecule?
The IC50 was over 100 µM.

What about the MFC (Cryptococcus neoformans [15]) of the same molecule?
Its MFC is 1.9 µM (≈ 0.542 µg/mL).

And the MIC (Cryptococcus neoformans [15])?
The MIC was 1.4 µM (≈ 0.4 µg/mL).

What about the MFC [16] of the same molecule?
The MFC was 1.9 µM (≈ 0.542 µg/mL).

And the MIC [16]?
The MIC was 1.4 µM (≈ 0.4 µg/mL).

What about the MFC [17] of the same molecule?
Its MFC is 3.9 µM (≈ 1.11 µg/mL).

And the MIC [17]?
The MIC was 1.4 µM (≈ 0.4 µg/mL).

What about the MFC (Cryptococcus neoformans [18]) of the same molecule?
The MFC was 3.9 µM (≈ 1.11 µg/mL).

What about the MIC (Cryptococcus neoformans [18]) of the same molecule?
Its MIC is 1.7 µM (≈ 0.485 µg/mL).

What about the Ratio [19] of the same molecule?
The Ratio was 111.

What about the MFC (Cryptococcus neoformans [20]) of the same molecule?
The MFC was 3.9 µM (≈ 1.11 µg/mL).

And the MIC (Cryptococcus neoformans [20])?
The MIC was 1.4 µM (≈ 0.4 µg/mL).

And the MFC [21]?
The MFC was 3.9 µM (≈ 1.11 µg/mL).

What about the MIC [21] of the same molecule?
The MIC was 0.7 µM (≈ 0.2 µg/mL).

What about the MFC (Cryptococcus neoformans [22]) of the same molecule?
Its MFC is 1.9 µM (≈ 0.542 µg/mL).

And the MIC (Cryptococcus neoformans [22])?
Its MIC is 1.7 µM (≈ 0.485 µg/mL).

And the MFC [23]?
The MFC was 7.8 µM (≈ 2.23 µg/mL).

What about the MIC [23] of the same molecule?
Its MIC is 1.9 µM (≈ 0.542 µg/mL).

What about the MFC (Cryptococcus neoformans [24]) of the same molecule?
The MFC was 1.9 µM (≈ 0.542 µg/mL).

And the MIC (Cryptococcus neoformans [24])?
The MIC was 1.4 µM (≈ 0.4 µg/mL).

And the MFC (Cryptococcus neoformans [25])?
Its MFC is 3.9 µM (≈ 1.11 µg/mL).

And the MIC (Cryptococcus neoformans [25])?
The MIC was 1.9 µM (≈ 0.542 µg/mL).

And the MFC (Cryptococcus neoformans [26])?
The MFC was 7.8 µM (≈ 2.23 µg/mL).

And the MIC (Cryptococcus neoformans [26])?
Its MIC is 1.2 µM (≈ 0.342 µg/mL).

And the MFC (Cryptococcus neoformans [27])?
The MFC was 7.8 µM (≈ 2.23 µg/mL).

And the MIC (Cryptococcus neoformans [27])?
Its MIC is 2.4 µM (≈ 0.685 µg/mL).
